Measured values as given in paper PMC3819908 (Journal of molecular biology, 2011).
Where a name gives a salt, the structure may show the parent alone.

Assays:
[1] = target: T1, β1AR-JM3 (Meleagris gallopavo, UniProt P07700, A282L/C116L/D200E/D322K/F327A/F338M/I129V/M90V/R68S/Y227A/Y343L); assay: Saturation binding of ^3H-DHA to DDM-solubilised receptor; design: species or system turkey; settings: read-out: KD for ^3H-DHA, E. coli membranes, solubilised in DDM, n = 4
In short: (§1)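 Receptor expressed in E. coli XL1 by auto-induction (37°C 6 h, then 25°C overnight). French-press membranes were solubilised for 1 h on ice in 20 mM Tris pH 8, 0.4 M NaCl, 1% detergent. Binding ran in 20 mM Tris pH 8, 0.4 M NaCl, 0.1% DDM with 1.25-160 nM 3H-DHA. KD came from nonlinear regression; 2-4 experiments in duplicate.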

[2] = target: β1AR-m23 (Meleagris gallopavo, UniProt P07700, A282L/C116L/F327A/F338M/M90V/R68S/Y227A); assay: as above; design: species or system turkey; settings: read-out: KD for ^3H-DHA, E. coli membranes, solubilised in DDM, n = 4
Sequence of β1AR-m23 (P07700 34-424 R68S/M90V/C116L/Y227A/A282L/F327A/F338M): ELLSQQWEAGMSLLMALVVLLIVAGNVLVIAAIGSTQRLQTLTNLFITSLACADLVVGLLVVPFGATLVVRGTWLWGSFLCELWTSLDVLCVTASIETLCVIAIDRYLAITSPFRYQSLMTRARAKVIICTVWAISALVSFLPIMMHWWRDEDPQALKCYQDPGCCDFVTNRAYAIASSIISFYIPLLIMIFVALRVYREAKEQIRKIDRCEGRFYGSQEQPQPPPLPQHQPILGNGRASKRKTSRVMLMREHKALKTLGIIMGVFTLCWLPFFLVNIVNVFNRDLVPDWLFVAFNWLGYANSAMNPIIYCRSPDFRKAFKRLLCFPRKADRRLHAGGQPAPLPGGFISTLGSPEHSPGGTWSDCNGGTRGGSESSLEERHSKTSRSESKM
In short: as §1

[3] = target: T1, β1AR-JM3; assay: Competition binding, displacement of ^3H-DHA; design: species or system turkey; settings: competition with ^3H-DHA
[4] = Thermostability assay of detergent-solubilised receptors expressed in E. coli; assay type: physicochemical, turkey; settings: for increase in thermostability (apparent Tm) relative to β1AR-m23: solubilised in NG
[5] = Thermostability assay of cysteine mutants expressed in HEK293T cells; assay type: physicochemical, turkey; settings: Cys mutants, solubilised in NG
In short: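 Transiently transfected HEK293T cells were harvested after 48 h, held 1 h on ice in 75 mM Tris pH 8, 12.5 mM MgCl2, 2 mM EDTA, then detergent-solubilised at 4°C. Samples were diluted in 20 mM Tris pH 8, 0.4 M NaCl and heated 30 min at a range of temperatures without ligand. 3H-DHA (80 nM final) was added for 1 h at 4°C; gel-filtration separation gave apparent Tm.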

[6] = in dodecylmaltoside (DDM); cited from earlier work

T1 sequence (P07700 34-424 R68S/M90V/C116L/I129V/D200E/Y227A/A282L/D322K/F327A/F338M/Y343L): as the sequence (P07700 34-424 R68S/M90V/C116L/Y227A/A282L/F327A/F338M) above, with I96V, D167E, D289K, Y310L counted along it

Compound: 1-[4,6-propyl-^3H]dihydroalprenolol [^3H-DHA]
- Kd [1]: 10.6 ± 1.6 nM
- Kd [2]: 5.5 ± 1.1 nM

Compound: NC[C@H](O)c1ccc(O)c(O)c1 [noradrenaline, L-(-)-norepinephrine bitartrate salt monohydrate]
- fold weaker binding to β1AR-JM3 compared to wild-type β1AR [3]: 4960 fold

Compound: D322K: β1AR-m23 salt bridge mutant D322K
- increase in thermostability (apparent Tm) relative to β1AR-m23 [4]: 5 °C

Compound: M44C: single cysteine mutant of β1AR-m23
- destabilisation (decrease in thermostability) relative to β1AR-m23 [5]: 4 °C

Compound: V103C: single cysteine mutant of β1AR-m23
- destabilisation (decrease in thermostability) relative to β1AR-m23 [5]: 7 °C

Compound: Y343L: most stabilising single mutation of β1AR-m23 from the leucine scan
- increase in thermostability (apparent Tm) relative to β1AR-m23 [4]: 5 °C

Compound: wild-type receptor: residues 34-424 of the turkey β1AR
- decrease in stability on addition of Zn^2+ ([4]; 1 mM ZnCl2): up to 7 °C

Compound: β1AR-m23: residues 34-424 of turkey β1-adrenoceptor with R68S, M90V, Y227A, A282L, F327A, F338M and C116L
- apparent Tm ([4]; 0.8% NG, identical conditions): 23.4 ± 0.8 °C
- increase of the apparent Tm relative to wild type [6]: 21 °C
